The nature of this data set: Toxicity liver stage against HepG2, at 10uM. The class given is cell-based. Set-up: test concentration 10 uM, cell line HepG2-A16-CD81EGFP. Particulars: human, HepG2-A16-CD81EGFP cells; read-out: INHIBITION
In a few lines: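 Uninfected HepG2-A16-CD81EGFP cells, 3 × 10^3 per well, 1536-well, plated on prespotted compound at 10 μM final, parasite-free screening media added to match infected plates; puromycin 10 μM positive, DMSO 0.5% negative; run in parallel with 48 h PbLuc assay at 37 °C, 5% CO2; viability by CellTiter-Glo luminescence, normalized to controls.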
For `Cc1cnc2c(c1NCc1cccs1)c(=O)n(C)c(=O)n2C`, the cytotoxicity at 10 µM came to 0.319%.

On to `O=C(NCC1(O)CCOCC1)c1ccc(F)cc1`, for which the cytotoxicity at 10 µM was -9.52%.

Turning to `COC[C@@H]1CN(C)C(=O)[C@@H]2CCN(Cc3ccco3)CC[C@H]12`, the cytotoxicity at 10 µM is -6.13%.

In the case of `CN(C)C(=O)N1C[C@@H]2COC[C@]2(c2nnc(C3CC3)o2)C1`, the cytotoxicity at 10 µM was -4.05%.

In the case of `Cc1cnc(NC(=O)CSC2CCc3ccccc3NC2=O)s1` (stereo not given), the cytotoxicity at 10 µM is -2.34%.

For the molecule `Cc1c(Cl)c(C(=O)NC(C)CN2CCOCC2)nn1C` (stereo not given), the cytotoxicity at 10 µM is -1.77%.

Consider `Cc1cccc(Cc2cc(C)nc(C3CCCNC3)c2)c1` (stereo not given), for which the cytotoxicity at 10 µM turned out to be 1.58%.

For `CNc1cncc(C2CCCN2C(=O)c2ccc3c(c2)CCC3)n1` (stereo not given), the cytotoxicity at 10 µM was -15.1%.

As to `NCc1cnn(-c2ccccc2C(=O)NCCCn2ccnc2)c1`, the cytotoxicity at 10 µM is -3.01%.

`Cc1cnc(N2CCC(OCCN3CCCCC3)C2)nc1C` (stereo not given): the cytotoxicity at 10 µM is -43.9%.

For the molecule `CCCn1ccnc1-c1cccc(NC(=O)C2CCCOC2)c1` (stereo not given), the cytotoxicity at 10 µM is -2.43%.

For `Clc1cc(CN2CCCN3CCCC3C2)c2ncccc2c1` (stereo not given), the cytotoxicity at 10 µM was determined as 19.5%.

For `CCN(Cc1nc(-c2ccco2)no1)Cc1cccc2c1OCO2`, the cytotoxicity at 10 µM amounted to 8.33%.

`CC(C)N(C)S(=O)(=O)NCc1cccnc1N(C)C`: the cytotoxicity at 10 µM came out at 2.57%.

On to `CCNC(=O)c1ccc(NC(=O)N(C)Cc2cccn2C)c(C)c1`, for which the cytotoxicity at 10 µM is -0.132%.

As for `CCc1ccc(CNc2cc(-c3ccoc3C)nn2CCO)o1`, the cytotoxicity at 10 µM is 0.485%.

`Cc1cc(S(C)(=O)=O)c(C)c(S(=O)(=O)NCC2CCC2)c1`: the cytotoxicity at 10 µM worked out at 16.3%.

In the case of `COc1ccc(C)cc1C(C)NS(=O)(=O)c1ccc2c(c1)CCC(=O)N2` (stereo not given), the cytotoxicity at 10 µM is -33%.

On to `Cc1cc(CNC(=O)N2CCN(c3ccc(Cl)cn3)CC2)c(C)o1`, for which the cytotoxicity at 10 µM amounted to 13.9%.

Consider `Cc1nc(CNC(=O)N2CCN(c3ccc(Cl)cn3)CC2)sc1C`, for which the cytotoxicity at 10 µM amounted to 3.92%.

Regarding `CN(Cc1ccc2c(c1)OCCO2)c1ncc(S(N)(=O)=O)s1`, the cytotoxicity at 10 µM is 0.482%.

As to `CCOC(=O)C1CCN(C(=O)CN2CCCC2c2ccsc2)CC1` (stereo not given), the cytotoxicity at 10 µM is -5.42%.

Regarding `CCn1nc(C)cc1C(=O)NCc1cc(N(C)C)nc2ccccc12`, the cytotoxicity at 10 µM stood at 10.6%.

On to `Cc1cc(S(=O)(=O)N2CCCc3cc(Br)ccc32)sc1C(=O)O`, for which the cytotoxicity at 10 µM amounted to 2.91%.

`COCCSCC(=O)NC1(c2cccc(Br)c2)CC1`: the cytotoxicity at 10 µM is 13.3%.

`CCOc1cc(CN(C)CCC(=O)OC)ccc1OC(F)F`: the cytotoxicity at 10 µM is -0.769%.

With `CCN(CC)C(CNS(=O)(=O)c1ccc(C(N)=O)cc1)c1ccco1` (stereo not given), the cytotoxicity at 10 µM is -8.64%.

In the case of `Cc1sc2nc(C(F)(F)F)nc(N3CCN(S(C)(=O)=O)CC3)c2c1C`, the cytotoxicity at 10 µM was -8.07%.

In the case of `NC(c1ccc(F)cc1)c1cccs1` (stereo not given), the cytotoxicity at 10 µM is 15.6%.

Consider `O=C(C[S+]([O-])Cc1cccc(F)c1)NC1CCCC1` (stereo not given), for which the cytotoxicity at 10 µM turned out to be 1.79%.

With `CC(C(=O)Nc1ncccn1)N1CCC(n2ccnc2)CC1` (stereo not given), the cytotoxicity at 10 µM was -8.15%.

On to `Cc1[nH]ccc1C(=O)N(C)C1CC(=O)N(Cc2ccccc2)C1=O` (stereo not given), for which the cytotoxicity at 10 µM turned out to be 8.76%.

With `Cc1cnn(CCNC(C)c2nnc(-c3ccccc3)o2)c1` (stereo not given), the cytotoxicity at 10 µM is -2.4%.

With `Cc1cccc(N2CCN(C(=O)c3c(C)nn(C)c3C)CC2)c1C`, the cytotoxicity at 10 µM was -7.28%.

In the case of `COc1ccc(NC(C)c2nnnn2-c2ccccc2)cc1F` (stereo not given), the cytotoxicity at 10 µM is 12.1%.

For `CC(=O)NS(=O)(=O)c1ccc(F)c(C(F)(F)F)c1`, the cytotoxicity at 10 µM is -4.73%.

For `Cc1cc2n(n1)CC(CNCCc1cnn(C)c1)CN2` (stereo not given), the cytotoxicity at 10 µM stood at 5.27%.

For the molecule `Cc1cc(C)cc(C(C)NC(=O)c2ccc(CS(C)(=O)=O)o2)c1` (stereo not given), the cytotoxicity at 10 µM was determined as 2.49%.

On to `CN(C)C(=O)CCS(=O)(=O)Cc1cc(Cl)c2c(c1)OCCO2`, for which the cytotoxicity at 10 µM turned out to be 9.15%.

As to `O=C(Cc1ccc(F)cc1)NCCNS(=O)(=O)C1CCCC1`, the cytotoxicity at 10 µM came out at 9.31%.

Take `CC(=O)N1CCN(CCNc2ncc(Br)cc2C)CC1`: the cytotoxicity at 10 µM worked out at 2.86%.

Turning to `CC1c2ncc(COc3cccnc3)n2CCN1Cc1ccco1` (stereo not given), the cytotoxicity at 10 µM was -105%.

For `Cc1ccoc1C(=O)N1CC[C@H]2C[C@H](c3nnc(C4CC4)o3)O[C@@H]2C1`, the cytotoxicity at 10 µM was -105%.

In the case of `CCS(=O)(=O)N1CCC2(CC1)CN(c1ccsc1)C(=O)CO2`, the cytotoxicity at 10 µM was -73.7%.

As to `CNC(=O)[C@@]12CCO[C@@H]1CCN(S(=O)(=O)c1cc(C)cc(C)c1)C2`, the cytotoxicity at 10 µM is -73.5%.

As to `Cc1nc(COC[C@H]2CCC[C@]23CN(CC2CC2)CCO3)cs1`, the cytotoxicity at 10 µM is -76.9%.

Consider `CNC(=O)C1=NOC2(CCN(Cc3nccs3)C2)C1` (stereo not given), for which the cytotoxicity at 10 µM was -73.4%.

Consider `Cc1noc([C@H]2C[C@@H]3CCN(C(=O)N(C)C)C[C@H]3O2)n1`, for which the cytotoxicity at 10 µM came to 2.8%.

In the case of `COCCC(=O)N1CC2(CCN(Cc3ccoc3)C2)C1`, the cytotoxicity at 10 µM is 8.47%.

As for `CNCC(=O)Nc1ccc(-c2cnc(NCCS(C)(=O)=O)nc2)cc1`, the cytotoxicity at 10 µM is -3.08%.

With `c1cc(CN2CCCN(c3ccc4cc[nH]c4n3)CC2)ccn1`, the cytotoxicity at 10 µM was -9.98%.

For `CC(C)Cc1ncc2c(n1)CN(C(=O)Cn1c(=O)oc3ccccc31)C2`, the cytotoxicity at 10 µM was -36.2%.

Consider `Cc1cc(C(F)(F)F)nc(CNC(=O)C2CCCCCN2C)n1` (stereo not given), for which the cytotoxicity at 10 µM is -46%.

`COc1nc2c(cc1C(=O)N1CCCOC(CN3CCCC3)C1)CCC2` (stereo not given): the cytotoxicity at 10 µM is -48.8%.

For the molecule `CCCN1CCC(Cc2nc(CN3CCN(C)CC3)no2)CC1`, the cytotoxicity at 10 µM was 1.25%.

As to `CN(C)C(=O)c1cccnc1N1CCOC(c2ccc(Cl)cc2)C1` (stereo not given), the cytotoxicity at 10 µM was found to be 9.39%.

With `Oc1ccccc1CN1CCC(n2cc(-c3ccc(F)cc3)nn2)CC1`, the cytotoxicity at 10 µM was -2.68%.

With `COc1cc(S(=O)(=O)N2C[C@@H](C)[C@@](C)(O)C2)c(C)cc1C`, the cytotoxicity at 10 µM is -2.06%.

With `Cc1cc(C(=O)NCc2cccnc2N2CCCC(O)C2)c(C)o1` (stereo not given), the cytotoxicity at 10 µM came to 16.3%.

Take `O=C(c1cc(=O)n(-c2ccccc2)[nH]1)N1CCCC(c2ccn[nH]2)C1` (stereo not given): the cytotoxicity at 10 µM was -2.21%.

On to `Oc1cccc(CN2CCN(C3CCc4ccccc4C3)CC2)c1` (stereo not given), for which the cytotoxicity at 10 µM was found to be 6.42%.

Consider `CC(C)(O)CCc1cccc(C(=O)NCc2cnn3cccnc23)c1`, for which the cytotoxicity at 10 µM is -44.8%.

As for `O=C(NCc1nc(NC2CCCC2)c2cc(Cl)ccc2n1)c1cscn1`, the cytotoxicity at 10 µM amounted to 7.12%.

In the case of `O=C(c1cc2c([nH]c1=O)CCC2)N1CCCCC1c1cccc(F)c1` (stereo not given), the cytotoxicity at 10 µM is -6.22%.

Consider `Cc1ccsc1-c1nc(CN(C)Cc2cc[nH]n2)c(C)o1`, for which the cytotoxicity at 10 µM came to 10.3%.

In the case of `Cc1cc(F)ccc1N1CCC(N2C[C@@H](C)[C@@](C)(O)C2)CC1`, the cytotoxicity at 10 µM turned out to be 8.79%.

For `CCCN1CCc2[nH]cnc2C12CCN(C(=O)CCn1cccn1)CC2`, the cytotoxicity at 10 µM stood at 7.36%.

`COC[C@]1(O)CCN(C(=O)c2cccc(CN(C)C)c2)CC1(C)C`: the cytotoxicity at 10 µM came out at 3.26%.

As for `O=C(NC1CC1)c1nc(Cn2c(C(F)F)nc3ccccc32)no1`, the cytotoxicity at 10 µM came to 7.59%.

As for `CCN(CCO)C[C@@H]1CN(c2nc(C)cc(C)n2)C[C@@H]1CO`, the cytotoxicity at 10 µM is -5.34%.

Take `CC(C)[C@@H]1CN(CCCOc2ccc(F)cc2)C[C@H]1NS(C)(=O)=O`: the cytotoxicity at 10 µM is -46.4%.

Take `CCC(CO)N(CC=C(C)C)Cc1ccsc1` (stereo not given): the cytotoxicity at 10 µM was 6.07%.

Consider `O=C(CCCn1cncn1)N1CCC2(CC1)[C@H](O)C[C@@H]2OCCO`, for which the cytotoxicity at 10 µM is 5.3%.

For the molecule `CC(=O)N1CCCC(Cc2cncc(Br)c2)CC1` (stereo not given), the cytotoxicity at 10 µM was determined as 4.99%.

`CC(Cn1cccn1)NC(=O)NCc1ccc(OC2CCCC2)nc1` (stereo not given): the cytotoxicity at 10 µM was -12.9%.

Take `Cc1nc(COc2cccc(C#N)c2)no1`: the cytotoxicity at 10 µM is -0.513%.

Turning to `O=C(CN1CC(n2cccn2)C1)NCCCc1ccccc1`, the cytotoxicity at 10 µM is -9.51%.

Turning to `COC(=O)c1ccc(N2CCN(C(=O)c3cc(C)on3)C(C)C2)cc1` (stereo not given), the cytotoxicity at 10 µM was -7.85%.

For the molecule `CC(C)c1nc(C2CCCN2CC(=O)Nc2ccc(Cl)cn2)no1` (stereo not given), the cytotoxicity at 10 µM was -3.13%.

For `Cc1cnn(CC(C)NCc2ccc(OCc3ccncc3)cc2)c1` (stereo not given), the cytotoxicity at 10 µM was 3.15%.

Take `Fc1cccc(F)c1Cn1c(C2CCNCC2)cc2cccnc21`: the cytotoxicity at 10 µM is -3.4%.

`Cc1ccc(CN(CCCn2ccnc2)Cc2ccccc2O)s1`: the cytotoxicity at 10 µM was -14.6%.

As for `Cn1nc(C2CCCN(Cc3ccc(F)c(F)c3)C2)c2nccnc21` (stereo not given), the cytotoxicity at 10 µM was -2.9%.

Consider `Cc1noc(C)c1CN1CC[C@H]2OCC[C@@H](C(=O)NCC3CC3)[C@H]2C1`, for which the cytotoxicity at 10 µM amounted to 1.27%.

With `CN1CCN(Cc2cn3c(n2)CN(C(=O)c2cccn2C)CC3)CC1`, the cytotoxicity at 10 µM was 2.89%.

With `COCCN1CC[C@H]2CN(c3cc(OC)ncn3)C[C@@H]2C1=O`, the cytotoxicity at 10 µM came out at 10.3%.

Regarding `Cn1cc(C(=O)NCc2cn3c(n2)CN(C2CCOCC2)CC3)cn1`, the cytotoxicity at 10 µM was found to be 11.2%.

For the molecule `c1cncc(C2CC3(CCN(c4cnccn4)CC3)c3ccccc32)c1` (stereo not given), the cytotoxicity at 10 µM was 11.2%.

On to `Cc1cnc(N2CCC3(CC(=O)N(Cc4csc(C)n4)C3)C2)nc1` (stereo not given), for which the cytotoxicity at 10 µM was -0.211%.

For `Cn1cc(CN2CC[C@@H](NS(C)(=O)=O)[C@@H]2Cc2cccnc2)cn1`, the cytotoxicity at 10 µM is -74.4%.

Take `Cn1cc(N2CC3(CCN(Cc4ccsc4)CC3)OCC2=O)cn1`: the cytotoxicity at 10 µM is -82.8%.

Turning to `O=C(NCc1ccccn1)[C@@H]1CCO[C@@H]2CCN(Cc3ccoc3)C[C@H]21`, the cytotoxicity at 10 µM is 5.33%.

As for `COCC1CN(S(=O)(=O)Cc2ccccc2)Cc2c1cnn2C` (stereo not given), the cytotoxicity at 10 µM was -3.61%.

For the molecule `CC(C)=CCN1C[C@@H]2CC[C@H]1CN(Cc1coc(C)n1)C2`, the cytotoxicity at 10 µM came out at 1.25%.

As to `CCCn1nccc1NC(=O)CN1CCc2cnc(C(C)C)nc2C1`, the cytotoxicity at 10 µM was -5.59%.
